This is a sample that favours compounds with a hit; in the whole collection about 4.8% have one here.
Beta apoptosis: inhibitors of cytokine-induced beta cell apoptosis, primary screen, luminescence | INS-1E cytokine-induced death, ATP luminescence, 48 h; percent of positive-control rescue, neutral wells zero | protection from apoptosis, % (concentration not given with the values) | hit rate 0.8% among 300,000 | AID 435005, 2010;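 active = Every replicate reaches about 75%, or at least half do and their mean reaches it too, limit read from the data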;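 note: 0% = cytokine-treated negative control wells and 100% = positive control rescue; higher means more ATP so stronger rescue from cytokine killing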
T cruzi repl: inhibitors of intracellular T. cruzi growth, primary screen, luminescence, NIH3T3 host cells. AID 1885, 2009. hit rate 1.4% among 300,000. inhibition, % (no concentration beside the values). T. cruzi beta-gal in NIH3T3, 90 h;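 active = mean inhibition across valid replicates above about 55%, limit read from the data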;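 note: signal also drops with host cell toxicity which is not excluded here; 0% = plate median of DMSO wells and 100% = zero luminescence signal; higher percent means less beta-gal luminescence so fewer parasites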
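Assay system: NIH/3T3 fibroblasts plus reporter T. cruzi. Amount: NIH/3T3 cells, 5,000 per well. Buffer or medium: DMEM, 2% fetal bovine serum. Doses: compound pinned at 50 nL/well, DMSO. Schedule: ≥90 h infection period, 3 h prior cell attachment. Signal: luminescent β-galactosidase signal after 60 min lysis. Read-out: parasite load inhibition, %.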
Efflux pump inh: inhibitors of Candida efflux pumps in yeast, primary screen, S. cerevisiae, Nile Red, multiplex; S. cerevisiae Candida pump triplex; inhibition, % at 10 µM; hit rate 0.44% among 330,000;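 active = plate passing quality check with inhibition over a set limit, or well fluorescence over plate mean plus 4 SD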;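 note: Nile Red retained in pooled yeast measured as flow cytometry median fluorescence; 0% = buffer negative control and 100% = Enniatin B positive control; higher means more Nile Red kept so more efflux inhibition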
WT yeast gro inh: growth inhibition of WT strain, primary screen, mitochondrial fusion inhibitor project, WT and mutant strains, chemical genetic; hit rate 2.1% among 190,000; inhibition, % at 10 µM; mitochondrial fusion phenotypic screen; AID 1362, 2008; in the data active = inhibition above about 58%; tested in S. cerevisiae
CSC inhib: cancer stem cell viability inhibitors, primary screen, luminescence; cancer stem cell-like cells viability; inhibition, % at 7.5 µM; hit rate 1.1% among 300,000; in the data active = inhibition above about 75%; tested in HMLE shEcad cells
Mot1-301 SUMO: yeast Mot1-301 growth rescue at high temperature, primary screen, SUMOylation pathway inhibitor project, S. cerevisiae, ATP luminescence, 38.5C. hit rate 1% among 320,000. S. cerevisiae Mot1-301 growth rescue; percent above DMSO median, 100 means doubled. growth rescue, % at 18.8 µM;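 active = every valid replicate shows activation above 250% relative to neutral control wells; inactive = the rest, any valid replicate at or below 250%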;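 note: OY570 slx delta 5 strain wells were the positive control but not used for scaling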
Starred values were filed as active, the others as inactive; / = no result shown.

SMILES	Beta apoptosis	T cruzi repl	Efflux pump inh	WT yeast gro inh	CSC inhib	Mot1-301 SUMO
CC1CC(C)(C)NC(=S)N1CCC(=O)NCc1ccc(F)cc1 (stereo unspecified)	-11.8	-19.1	0.1	11.3	-13.3	-17.9
COc1ccccc1N(C)S(=O)(=O)c1ccc(C(=O)OCC(=O)NCCC2=CCCCC2)cc1	1.5	-7.2	-0.4	8.1	-5.0	2.4
CC(Sc1nncn1C)C(=O)Nc1ccc(N2CCCCC2)cc1 (stereo unspecified)	0.1	/	0.2	/	18.7	-15.3
COC(=O)CN(c1ccc(F)cc1)S(=O)(=O)c1ccccc1	-1.6	-1.6	0.0	2.6	/	126.8
CCCCCc1nc2sc3c(c2c(=O)n1NC(=O)c1ccc([N+](=O)[O-])cc1)CC(C)(C)OC3	-7.1	-24.0	0.0	80.1*	/	-1.1
COc1ccc(/C=N/OCC(=O)NC(c2ccccc2)c2ccccc2)cc1OC	31.6	56.6*	-0.6	-2.8	19.9	-18.3
O=C([O-])c1cc(-c2ccccc2)cc(-c2ccccc2)[n+]1Cc1ccccc1	122.4*	44.3	-0.1	/	-0.1	-7.8
COc1ccc(NC(=O)CN2CCN(c3c(C)cccc3C)CC2)cc1	3.3	30.1	0.0	/	1.3	28.1
O=C(CN1CCC(c2nc3ccccc3s2)CC1)NCc1cccs1	1.2	68.0*	0.1	-0.8	-3.6	28.7
C=CCSc1nc2ccccc2c(=O)n1Cc1ccccc1	10.5	32.8	-0.1	23.6	3.1	-3.2
N=c1c2c(ncn1Cc1ccco1)Oc1ccc3ccccc3c1C2c1ccccc1 (stereo unspecified)	/	45.3	0.2	65.8*	102.1*	-27.3
NC(=O)[C@@H]1CC2(CC(c3cccc(NC(=O)CC(c4ccccc4)c4ccccc4)c3)=NO2)CN1C(=O)c1ccc(Cl)cc1 (stereo partly specified)	3.4	57.5*	0.2	/	37.0	125.1
Clc1ccc(SCCOCCN2CCc3ccccc3C2)cc1	-2.9	66.4*	0.2	60.6*	4.1	270.2*
CCCCCCCn1c2c(c(=N)c3c1CCC3)CCCC2	/	58.7*	/	79.3	/	/
COc1ccc(CN(C)c2ccc(S(=O)(=O)N3CCN(C)CC3)cc2[N+](=O)[O-])cc1OC	102.1*	/	0.2	/	/	-13.5
C=CCN1C(=O)/C(=C/c2ccc(OC(C)=O)c(OCC)c2[N+](=O)[O-])SC1=S	/	7.4	/	97.2*	/	/
CCOC(=O)N1CCN(c2cc(N3CCOCC3)c(F)cc2[N+](=O)[O-])CC1	2.8	5.4	0.1	6.0	-4.6	-25.7
CC(C)(C)n1nnnc1C(c1cccc(C#N)c1)N1CCC(Cc2ccccc2)CC1 (stereo unspecified)	11.9	80.9*	0.1	16.9	4.1	5.8
COc1ccc(OC)c(NC(=O)CSc2nnc(-c3cccnc3)s2)c1	98.8*	5.5	-0.1	-19.4	-20.9	13.2
CN1CCN(CC(O)c2ccccc2)CC1 (stereo unspecified)	-0.5	55.2*	-0.1	4.7	-9.8	-10.2
Oc1ccc(/C=N/Nc2cccc(Cl)n2)c(O)c1	-8.0	-5.8	0.2	/	21.3	-2.2
S=C(NCCc1ccc(Cl)cc1)NC1CCCCC1	11.1	20.0	3.0	/	6.5	-4.2
Clc1ccc(C(Cn2ccnc2)OCc2c(Cl)cccc2Cl)c(Cl)c1 (stereo unspecified)	27.9	/	0.2	/	21.6	346.3*
Cn1nc([N+](=O)[O-])nc1Oc1ccccc1N	/	62.7*	0.0	13.5	-0.5	310.2
CC1Cc2ccccc2N1C(=S)NC(=O)C1(C)CC1(Cl)Cl (stereo unspecified)	3.5	-14.0	-0.1	22.8	10.0	-8.7
COc1ccc(-n2c(=O)c3c4c(sc3n3c(=S)[nH]nc23)COC(C(C)C)C4)cc1 (stereo unspecified)	-2.0	-22.1	0.0	/	-18.6	8.9
COc1cc(SC#N)ccc1N=Cc1c(C)[nH]n(-c2ccc(C)c(C)c2)c1=O	78.9*	28.4	-0.2	92.4	96.9*	-14.3
CC1CCCCN1c1nc(-c2ccncc2)nc2ccccc12 (stereo unspecified)	-8.5	59.8*	0.0	59.3*	/	-3.8
c1ccc(CN2CCC(Nc3ncnc4sccc34)CC2)cc1	17.9	25.0	0.0	-13.8	-7.6	-9.2
O=S(=O)(Nc1ccccc1F)c1cccc(NC(=S)NCCN2CCOCC2)c1	1.2	/	-0.1	/	1.1	36.1
